In data set [1] the test system is Mus musculus. The data set is described as follows: Analgesic activity in mouse assessed as inhibition of acetic acid-induced writhing at 100 mg/kg, sc. More on the design: dose 100 mg/kg. It is filed as functional, organism-based. On the technique in general: Writhing tests count abdominal constrictions after an irritant is injected.
Data set [2] is filed under the species Mus musculus. The data set is described as follows: Toxicity in mouse assessed as scratching at injection site at 1 mg/ml. It is filed as organism-based. The following applies: in vivo.
Data set [3] relates to Mus musculus. The data set is described as follows: Analgesic activity in sc dosed mouse assessed as inhibition of acetic acid-induced writhing in presence of 10 mg/kg naloxone. In kind it is functional, organism-based. Set-up: dose 10 mg/kg. The following applies: at 10 mg/kg.
In data set [4] the test system is Mus musculus. The data set is described as follows: Analgesic activity in sc dosed mouse assessed as inhibition of acetic acid-induced writhing. It is filed as functional. A digest of the protocol: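 Test agents were given to mice by subcutaneous injection, and doses were expressed in mg/kg. The ED50 was derived from the dose-response data and reported with 95% confidence limits.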

For data set [5], the system named is Mus musculus. Kind of data set: Analgesic activity in sc dosed mouse assessed as peak inhibition of acetic acid-induced writhing measured at 5 to 15 mins. In kind it is functional, organism-based.
In data set [6] the test system is Mus musculus. The data set is described as follows: Analgesic activity in sc dosed mouse assessed as inhibition of acetic acid-induced writhing measured at 30 to 60 mins. It is filed as functional, organism-based.

The structures appear in SMILES notation. The source made the active and inactive calls. No cut-off for these calls is given here.

As to `CCC1=NCC(C)C(Cc2ccccc2)(c2ccccc2)O1` (racemic), in data set [1], the inhibition entry was “inactive”.

In general, ED50 refers to the midpoint of the dose-response relation. Regarding `CCC(=O)OC(Cc1ccccc1)(c1ccccc1)C(C)CN.Cl` (racemic), in data set [2], the Activity entry is on record as “Toxic”. For the same compound, in data set [3], the inhibition entry was “inactive”. Further, in data set [4], the ED50 was determined as 51 mg/kg. The inhibition entry in data set [5] and in data set [6] was “Active” throughout.

In the case of `CCC(=O)O[C@](Cc1ccccc1)(c1ccccc1)[C@H](C)CN`, in data set [2], the Activity result was “Toxic”. Also, the inhibition entry in data set [3] is “inactive”. The ED50 in data set [4] is 25 mg/kg. In addition, the inhibition entry in data set [5] and in data set [6] was “Active” each time.

On to `CCC(=O)O[C@](Cc1ccccc1)(c1ccccc1)[C@H](C)CN(C)C` [PROPOXYPHENE], for which the ED50 in data set [4] is 6.9 mg/kg.

Values taken from ChEMBL document CHEMBL3243985, “Synthesis of two metabolites of (+)-propoxyphene” (J Med Chem, 1977).
